Screens from PubChem BioAssay.
The list is not random: actives were taken first. Their share in the collection is about 1.5%.
CCR6 antag = blocks CCL20-driven beta-arrestin recruitment at human CCR6; inhibition, % at 20 µM; P51684; CHO-K1 CCR6 PathHunter beta-arrestin, luminescence, CCL20-stimulated; hit rate 0.49% among 340,000;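 active = compounds whose inhibition of the agonist-driven luminescence signal at 20 µM reaches about 50%, limit read from the data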;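 also: cells stimulated with CCL20 at 14 nM final; plate controls were DMSO with CCL20 for no effect and DMSO without agonist for full effect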
Target sequence (P51684 whole entry, looked up): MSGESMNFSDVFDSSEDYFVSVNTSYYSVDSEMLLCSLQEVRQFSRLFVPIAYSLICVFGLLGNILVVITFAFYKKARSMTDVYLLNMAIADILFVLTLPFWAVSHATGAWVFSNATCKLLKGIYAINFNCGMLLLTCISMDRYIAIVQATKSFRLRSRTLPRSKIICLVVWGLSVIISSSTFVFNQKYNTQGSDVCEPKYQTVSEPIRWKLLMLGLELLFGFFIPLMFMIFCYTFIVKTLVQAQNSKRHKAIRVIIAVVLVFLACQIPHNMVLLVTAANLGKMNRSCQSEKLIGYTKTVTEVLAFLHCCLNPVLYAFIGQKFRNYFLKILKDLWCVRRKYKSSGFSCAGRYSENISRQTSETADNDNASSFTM
CXCR6 inh = blocks human CXCR6 beta-arrestin recruitment. O00574. CHO-K1 PathHunter CXCR6 beta-arrestin, luminescence. inhibition, % at 20 µM. hit rate 0.36% among 360,000; in the data active = inhibition above about 34%, passing the limit was not always enough;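 also: antagonist mode with CXCL16 agonist at 10 nM final; 0% = 10 nM CXCL16 with DMSO and 100% = unstimulated wells without agonist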
APJ antag = antagonists of human APJ apelin receptor | P35414 | CHO-K1 APJ beta-arrestin complementation, luminescence | inhibition, % at 20 µM | hit rate 0.32% among 330,000 | AID 2521;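 active = inhibition above about 40% at 20 µM, limit read from the data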;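 also: cells challenged with 10 nM apelin-13 agonist together with compound; plate controls were apelin-13 plus DMSO wells for no effect and DMSO wells lacking apelin-13 for full effect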
APJ agonist = agonists of human APJ apelin receptor; P35414; CHO-K1 APJ PathHunter beta-arrestin, luminescence; 0% DMSO wells, 100% apelin; activation, % at 20 µM; hit rate 0.11% among 330,000; AID 2520;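 active = activation more than six SD over the plate average, tested at 20 µM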;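 also: 0% = DMSO alone and 100% = apelin-13 at 10 nM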
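Material: CHO-K1 APJ beta-arrestin complementation cell line; Input: cell density 1000 per well; Incubation: compound stimulation 90 min at 25 °C, detection 60 min; Signal: luminescence from split beta-galactosidase complementation, Galacton Star/Emerald II substrate; Controls: DMSO-only wells as negative, 10 nM Apelin-13 as positive control.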
EBI2 block = antagonists of human EBI2 receptor; AID 651636; hit rate 0.81% among 360,000; EBI2 beta-arrestin recruitment, luminescence, 7a,25-OHC stimulated; inhibition, % at 5 µM; P32249; in the data active = inhibition above about 38%;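 also: enzyme fragment complementation signal reports receptor beta-arrestin coupling in cells; 0% = agonist plus DMSO wells and 100% = wells without agonist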
Active calls of the source: *; · = no result shown.

SMILES | CCR6 antag | CXCR6 inh | APJ antag | APJ agonist | EBI2 block
O=C(NC1CCCCC1)C(c1ccnc2ccccc12)n1c(=O)c(-c2ccccc2)nc2ccccc21 (stereo not given) | · | · | · | · | 12
OCCNc1ncnc2c1ncn2[C@H]1CN(C2CCCC2)C[C@@H](CO)O1 | · | -4 | · | · | -1
CC1(C)C[C@H](O)[C@]2(CO)CC[C@]3(C)C(=CCC4[C@@]5(C)CC[C@H](O)C(C)(C)C5CC[C@]43C)[C@@H]2C1 (stereo not given in full) | -5 | 1 | -12 | -1 | -21
CCOC(=O)/C(=C\c1ccccc1)C(=O)c1cc(C(C)=O)c(Nc2ccccc2)s1 | 27 | 11 | 17 | 6 | 48*
O=C(NCc1ccccc1)C(CCc1ccccc1)n1c(=O)c(-c2ccccc2)nc2ccccc21 (stereo not given) | · | · | · | · | 13
COc1ccc(NC(=O)C2(C)Cc3c(-c4cccc(C(F)(F)F)c4)ccnc3O2)cc1OC (stereo not given) | · | 13 | · | · | 13
CCOC(=O)[C@]12CCC=C1N(Cc1ccco1)C(=O)[C@H](CC(=O)NCC1CCCCC1)C2 | · | -7 | · | · | 9
Cc1cccc(NC(=S)NNC(=O)c2cccc([N+](=O)[O-])c2)c1 | 18 | 17 | 27 | -5 | -7
Cc1ccc(Oc2cnc3ccccc3n2)cc1 | 2 | 8 | -5 | 0 | -16
COC(=O)C1=C(C(=O)OC)SC(=C2C(=S)C(C)(C)N(C(=O)C3CC3)c3ccccc32)S1 | 52* | 34 | 38 | -12 | 28
O=C(COC(=O)CSc1ccccc1)NC1CCS(=O)(=O)C1 (stereo not given) | · | 9 | · | · | -2
COc1cc(CN2C[C@@H](CO)O[C@@H](n3cnc4c(NCc5ccc(F)cc5)ncnc43)C2)cc(OC)c1OC | · | 1 | · | · | -10
C[C@H]1CN([C@@H](C)CO)S(=O)(=O)c2ccc(/C=C/c3ccccc3)cc2O[C@H]1CN(C)C(=O)NC1CCCCC1 | · | -1 | · | · | 18
CC1=C(C(=O)N2CCCCCC2)CC(CC(=O)NCc2ccco2)C(=O)N1Cc1ccccc1 (stereo not given) | · | -2 | · | · | -10
O=C(Nc1nc(-c2ccccc2)cs1)C1CCCN(S(=O)(=O)c2ccccc2)C1 (stereo not given) | 66* | -8 | 6 | 7 | -14
CC(=O)NC(c1ccc(F)c(F)c1)c1nc(-c2cccc(C(C)C)c2)cs1 (stereo not given) | · | -5 | · | · | 10
O=C1NC[C@H](Cc2ccc(O)cc2)N(C[C@@H]2CCCN2C[C@H](Cc2ccc(O)cc2)N2C[C@H](Cc3ccccc3)N(CCc3ccccc3)C(=O)C2=O)C1=O | · | -1 | · | · | -2
Cc1cccc2c1NC(=O)/C2=C\C(=O)c1cccs1 | 46 | 12 | 12 | 0 | 43*
Cc1cccc(-c2ccc(O)cc2CN2CCN(c3ncc(Cc4ccccc4)cn3)CC2)c1 | · | · | · | · | 9
Oc1ccc(/C=N/Nc2ccnc3cc(Cl)ccc23)c(O)c1 | 11 | -3 | -13 | 2 | 46*
O=C(N/N=C1\C/C(=N\NC(=O)c2ccncc2)c2ccccc21)c1ccncc1 | 56* | 30 | -18 | 5 | -3
O=[N+]([O-])c1cc(Cl)cc(/C=N\Nc2ccccn2)c1O | 74* | 78* | 20 | -7 | 32
CC(=O)CSc1ccc(-c2nc3cc(C)c(C)cc3[nH]2)cn1 | -10 | -16 | -4 | -3 | 31
CC(=O)Nc1sc(N/N=C\c2ccccc2F)nc1-c1cccs1 | 50* | 11 | 5 | 0 | -7
c1ccc(Nc2nc(-c3ccccc3)ns2)cc1 | 5 | -5 | -5 | 1 | 46*
SMILES | CCR6 antag | CXCR6 inh | APJ antag | APJ agonist | EBI2 block
O=C1NC(=S)SC1=C1CCCCCC1 | 51* | 5 | 17 | -4 | -2
N#Cc1ccc(C(=O)N2CCC3CC2c2cc(N4CCCCC4)ccc23)cc1 (stereo not given) | · | -11 | · | · | -6
COC(=O)C[C@H]1CC[C@@H]2[C@H](COC[C@H](O)CN2S(=O)(=O)c2ccccc2OC)O1 | · | · | · | · | -3
Nc1ccc(C(=O)C(=O)c2ccc(N)cc2)cc1 | 11 | 2 | 4 | -3 | 1
CCNC(=O)c1ccc(C2SCC(=O)N2CCc2ccccc2)cc1 (stereo not given) | 2 | -4 | -5 | -3 | 4
CC(CCc1ccccc1)NC(=O)COC(=O)c1ccc(S(C)(=O)=O)c([N+](=O)[O-])c1 (stereo not given) | 50* | 31 | 5 | 7 | 10
COc1ccc(C2CCCN2C(=O)Nc2ccc(C)c(C)c2)cc1OC (stereo not given) | 17 | 6 | 24 | 1 | 51*
Cn1c(=O)c2cc3ccccc3nc2n(C)c1=O | -8 | -1 | 16 | -7 | 1
Cc1ccc(CNC(=O)c2cc(=O)c3cc(C)ccc3o2)cc1 | -2 | -5 | 12 | -5 | 13
O=[N+]([O-])c1cc(CN2CCN(c3ccccc3)CC2)c(O)c2ncccc12 | 75* | 56* | -2 | -3 | 17
CCOC(=O)C1CCCN(C2=NC(=O)/C(=C/c3ccc(N(C)C)cc3)S2)C1 (stereo not given) | 24 | 2 | 15 | -2 | 45*
CCN(CC)S(=O)(=O)c1ccc(N2CCOCC2)c(NC(=O)c2[nH]c(C)c(C(C)=O)c2C)c1 | 5 | -1 | -1 | -1 | 2
Nc1c(O)ccc2c1C(=O)c1ccccc1C2=O | 50* | · | · | · | ·
Cc1ccc(-n2c(Cc3cccn3C)nnc2SCC(=O)Nc2ccc3c(c2)OCO3)cc1 | -4 | -10 | -13 | 0 | 24
O=C(N/N=C/c1cc([N+](=O)[O-])ccc1O)C1CC1 | 42 | 21 | 10 | -4 | 62*
Nc1ccccc1NC1=CC(=O)CC(c2ccccc2)C1 (stereo not given) | · | · | 9 | -2 | ·
COc1ccc(NC(=O)C(c2ccc(C(F)(F)F)cc2)n2c(=O)c(-c3cc4ccccc4[nH]3)nc3ccccc32)cc1 (stereo not given) | · | · | · | · | 8
Cn1cnc([N+](=O)[O-])c1S(=O)(=O)Oc1cccc2ccccc12 | 74* | 49* | · | · | 20
O=C(N/N=C/c1cc([N+](=O)[O-])ccc1O)c1cccc2cc[nH]c12 | 27 | 16 | 8 | -5 | 63*
O=S1(=O)C=C(Sc2nc3cc(Cl)ccc3o2)c2ccccc21 | 74* | 56* | 24 | -6 | 14
CCOc1ccc(/C=C2\SC(N3CCc4ccccc4C3)=NC2=O)cc1 | -3 | 14 | 15 | -1 | 65*
Cc1nc(C)c(-c2csc(Nc3ccc(C(=O)O)c(O)c3)n2)s1 | 8 | -5 | 8 | 1 | 4
CCCCCCSc1ccc(-c2nc3cc(C)ccn3c2NC2CCCCC2)cc1 | 18 | 26 | -21 | -1 | 14
Cc1ccc(CNC(=O)C2CCC(=O)N(CCc3ccc(Cl)cc3)C2)cc1 (stereo not given) | 8 | 3 | 5 | -5 | 49*
O=C(N/N=C/c1cccc2nccnc12)c1ccncc1 | 0 | -8 | 15 | 3 | 6
N#CCCN1CCCc2cc(N=Nc3ccc(C(F)(F)F)cc3)ccc21 | 30 | 17 | 30 | -6 | 56*
c1ccc(Cn2ncc3c(N4CCN(c5ccccc5)CC4)ncnc32)cc1 | · | -16 | · | · | -21
O=C(Nc1nc2ccccc2s1)c1ccc2sc([C@H]3C[C@H](O)[C@@H](CO)O3)nc2c1 | · | -6 | · | · | 3
